Screens: PubChem, several laboratories
TNF death inh – TNF-alpha cell death inhibition in Jurkat FADD-/- cells. 220,000 tested, 0.068% active. activation (protection from cell death), % at 10 µM. Jurkat FADD-/- TNF necroptosis rescue, ATP luminescence, 24 h; 0 = TNF only, 100 = no-TNF cells. AID 463075;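 active = activation, meaning protection from cell death, of at least 50% relative to plate controls; inactive = activation below 50%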;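 note: necroptosis triggered by 40 ng/mL TNF-alpha added together with compound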
Runt-SMMHC FRET – Runt domain-CBFb-SMMHC interaction inhibition. Q01196+Q13951. Cerulean-Runt/Venus-CBFb-SMMHC FRET ratio 530/480, 1 h. inhibition, % at 20 µM. 220,000 tested, 0.74% active. AID 1434;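 active = mean inhibition across duplicate retests at 20 µM reaching about 50%, limit read from the data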;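 note: 0% = DMSO wells and 100% = wells with excess untagged CBFb-SMMHC; inhibitors lower the FRET ratio by blocking Runt binding to CBFb-SMMHC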
Target sequence (Q01196 whole entry, looked up, the tested form may be a part): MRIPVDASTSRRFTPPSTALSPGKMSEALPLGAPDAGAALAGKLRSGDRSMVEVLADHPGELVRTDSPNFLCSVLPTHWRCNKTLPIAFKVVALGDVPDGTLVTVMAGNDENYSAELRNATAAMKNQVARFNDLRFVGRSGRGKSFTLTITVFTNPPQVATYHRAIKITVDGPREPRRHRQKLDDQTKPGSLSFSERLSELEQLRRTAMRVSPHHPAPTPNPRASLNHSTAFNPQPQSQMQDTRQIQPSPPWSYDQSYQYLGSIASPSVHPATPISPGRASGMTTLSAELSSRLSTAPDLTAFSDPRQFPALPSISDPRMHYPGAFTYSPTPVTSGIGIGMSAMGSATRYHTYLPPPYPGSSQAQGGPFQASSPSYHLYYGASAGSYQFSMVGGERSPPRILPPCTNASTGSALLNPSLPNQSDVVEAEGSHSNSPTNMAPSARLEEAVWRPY
Target sequence (Q13951 whole entry, looked up, the tested form may be a part): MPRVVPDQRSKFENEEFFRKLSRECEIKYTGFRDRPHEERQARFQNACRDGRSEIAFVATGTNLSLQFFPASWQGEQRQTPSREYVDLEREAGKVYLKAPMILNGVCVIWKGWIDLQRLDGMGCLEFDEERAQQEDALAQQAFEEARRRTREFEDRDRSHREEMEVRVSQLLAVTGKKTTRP
Hck-Nef inh – human Hck-Nef kinase inhibition; P08631; Recombinant Hck-YEEI plus Nef, Z-Lyte FRET kinase assay; inhibition, % at 20 µM; 220,000 tested, 0.68% active;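 active = Hck-Nef kinase inhibition above about 50%, limit read from the data; inactive = inhibition below that limit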;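 note: 0% = DMSO with Hck plus Nef and 100% = Hck alone without Nef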
Runt-CBFb FRET – inhibitors of human RUNX1 Runt domain binding to CBFb. Q01196+Q13951. Cerulean-Runt/Venus-CBFb FRET ratio 530/480, 1 h. inhibition, % at 20 µM. 220,000 tested, 0.46% active. AID 1496;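 active = inhibition over about 50% at 20 µM in the single-dose screen, limit read from the data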;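 note: 0% = DMSO wells and 100% = excess unlabeled CBFb competitor control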
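Doses: 20 µM compound in 1% DMSO | Material: Cerulean-labeled Runt domain protein | Amount: Each fluorescent fusion protein 100 nM | Schedule: Two 1 h room-temperature incubations shielded from light | Measured by: FRET fluorescence | Evaluation: Loss of energy transfer signal | Controls: Unlabeled CBFb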
RanGTP-Imp inh – disruptors of Ran-importin-beta complex formation – biochemical, FRET, CFP-Ran, YFP-importin-beta, homogeneous, primary screen; 300,000 tested, 1.1% active; inhibition, % (no concentration beside the values); AID 2216; cell-free CFP-Ran/YFP-importin-beta FRET ratio;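 active = more than half of the replicate wells show a fall in the fluorescence ratio signal beyond about 16%, limit read from the data, passing the limit was not always enough; inconclusive = exactly half of the replicate wells pass the set limit; inactive = fewer than half of replicates pass the limit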;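 note: 0% = DMSO wells and 100% = Ran loaded with GDP instead of GTP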
zVAD death inh – blocks zVAD induced death of L929 cells; L929 zVAD necroptosis rescue, ATP luminescence, 24 h; with zVAD 60 µM; viability rescue, % at 10 µM; 220,000 tested, 0.38% active; AID 1377;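 active = activation, scaled between plate controls, above about 75%, limit read from the data; inactive = activation under that limit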;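 note: 0% = zVAD with DMSO and 100% = DMSO alone without zVAD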
Runt-CBFb TRFRET – disrupts human RUNX1 Runt domain binding to CBFb; shares compounds with Runt-CBFb FRET; 480 tested, 20% active; inhibition, % at 20 µM; TR-FRET RUNX1 Runt domain-CBFb binding; in the data active = inhibition above about 40%
* = called active by the depositor; i = inactive; ? = inconclusive; nt = not tested or not shown. Most compounds without a hit are left out; they make up all but 2.1% or so of the library.

SMILES	TNF death inh	Runt-SMMHC FRET	Hck-Nef inh	Runt-CBFb FRET	RanGTP-Imp inh	zVAD death inh	Runt-CBFb TRFRET
Clc1ccc(/C=N/Nc2nnc(-c3ncc[nH]3)c3ccccc23)cc1	-10	-5	0	-6	-2	1	nt
Cc1cc(NC(=O)c2ccc(S(=O)(=O)N3CCOCC3)cc2)no1	1	-1	21	0	0	2	nt
O=Cc1ccccc1-n1cccn1	1	3	19	-82	2	0	nt
COc1ccc(CCNC(=O)CSc2nnc3ccc(-c4cccnc4)nn23)cc1	0	1	6	0	0	0	nt
Cc1c(CCC(=O)O)c(=O)oc2c(C)c3occ(-c4ccc(Cl)cc4)c3cc12	nt	nt	nt	nt	6	nt	nt
CCN(CC)c1ccc(/C=N/NC(=O)c2ccco2)c(O)c1	-24	82*	-71	75*	63*	43	20
Cc1cc(=O)oc2cc(OC(=O)CCN3C(=O)c4ccccc4C3=O)ccc12	-3	35	18	15	4	0	nt
S=C1CSc2ccccc2N1	0	12	25	53*	2	6	14
CN(C)c1oc(/C=C/c2ccccc2)nc1C#N	2	122*	71*	63*	11	0	-34
COC(=O)C1=CN(Cc2ccccc2)C=C(C(=O)OC)C1c1ccc(OC)c(OC)c1	nt	nt	nt	nt	3	nt	nt
O=C(Nc1ccc(Cl)c(-c2nc3ccccc3[nH]2)c1)c1ccc2c(c1)OCO2	5	-5	-32	65*	0	3	-121
CCCCC(=O)NNC(=S)NC(=O)c1ccc([N+](=O)[O-])cc1	1	22	22	54*	3	1	-20
CCCN1CCc2c(sc(NC(=O)c3ccc(S(=O)(=O)N4CCCC4)cc3)c2C(N)=O)C1	nt	nt	nt	nt	9	nt	nt
COc1ccc(CCn2c(N)c(C(=O)NCc3ccco3)c3nc4ccccc4nc32)cc1	0	79*	37	58*	58*	nt	26
CN(Cc1ccccc1)C(=O)CCCn1c(=O)c2cccn2c2cccnc21	nt	nt	nt	nt	2	nt	nt
c1ccc(-c2csc(NNC3=NCCCCC3)n2)cc1	-9	52	11	51*	-4	-2	44*
COC(=O)c1ccc(/C=C(\C#N)c2nc3ccccc3s2)cc1	-1	-8	1	-8	0	0	nt
COc1ccc(OC)c(-c2cnc(OC(C)(C)C)nc2OC(C)(C)C)c1	-6	0	3	-6	9	1	nt
CCc1nc2sc3c(O)cc(=O)[nH]c3c2cc1C	-1	56	12	52*	-1	0	54*
N#CC1(C#N)COC23CCCCC2C1(C#N)C(=N)O3 (stereo unspecified)	-2	80*	2	63*	31*	0	38
O=c1cc(O)c2sc(Nc3ccc(F)cc3)nc2[nH]1	1	34	1	56*	4	1	6
COCCN(C(=S)Nc1c(C)cc(C)cc1C)C(C)c1cccnc1 (stereo unspecified)	1	42	1	51*	?	0	-12
NS(=O)(=O)c1ccc(NC(=S)NC2CCCC2)cc1	2	31	15	55*	2	1	-16
Cc1nn(C)c(Sc2ccccc2N)c1[N+](=O)[O-]	-2	51	27	55*	-1	2	14
O=C(NNC(=O)c1cc(O)c(O)c(O)c1)NC1CCCCC1	-3	66	-1	55*	6	2	61*
SMILES	TNF death inh	Runt-SMMHC FRET	Hck-Nef inh	Runt-CBFb FRET	RanGTP-Imp inh	zVAD death inh	Runt-CBFb TRFRET
c1ccc(-n2cnc3ccccc32)nc1	nt	nt	nt	nt	-1	nt	nt
COc1cc(OC)c(C2CC(=O)N3CN(c4ccccc4)CSC3=C2C#N)cc1OC (stereo unspecified)	0	111*	-1	80*	-149	0	25
COc1ccc(N2CCN(S(=O)(=O)c3cn(C)cn3)CC2)cc1	nt	nt	nt	nt	-1	nt	nt
CCOC(=O)N1CCC(NC(=O)c2ccc3c(c2)N(C)CCS3)CC1	-2	nt	0	67*	nt	0	50*
CCCCn1c(-c2ccncc2)nc2c1c(=O)[nH]c(=O)n2CC(C)C	0	2	2	75*	3	0	-10
COc1ccc(NC(=O)NC23CC4CC(CC(C4)C2)C3)cc1OC	-2	-1	-1	-2	3	0	nt
COC(=O)C(C)n1nnc2sc(-c3ccccc3)cc2c1=O (stereo unspecified)	1	124*	24	58*	nt	2	-98
Cn1c(=O)[nH]c(=O)c2c1nc(SCCN1CCCCC1)n2CCCc1ccccc1	0	47	1	52*	nt	0	i
CCOCCCNC(=S)N1CCC(C(=O)c2ccc3c(c2)OCCO3)CC1	3	-4	-1	0	0	0	nt
COC(=O)C1CCN(Cc2cc(=O)oc3cc(OC)ccc23)CC1	0	4	0	0	4	0	nt
N#Cc1c2c(c(NCc3cccnc3)n3c1nc1ccccc13)CCC2	1	nt	18	23	?	1	nt
CCCCC(=O)OCCNC(=O)c1cc2ccccc2oc1=O	0	-4	5	1	0	0	nt
CCOC(=O)C1=C(C)N(c2ccccc2)C(=O)/C1=C\c1ccc(O)c(OC)c1	-5	-4	-47	55*	3	-2	60*
CC(C)(C)C(=O)Nc1ccccc1N1CCN(c2ccc(F)cc2)CC1	nt	nt	nt	nt	3	nt	nt
Cc1cc(O)ccc1N/C=C(\C#N)c1nc2ccccc2o1	-1	60	2	53*	-3	2	3
Cc1cc(/C=C2/SC(=O)NC2=O)c(C)n1-c1ccc(N2CCOCC2)cc1	2	3	5	-3	4	1	nt
COc1ccc(/C=N/NC(=O)c2nc(-c3ccccc3)n(-c3ccccc3)n2)cc1OC	1	-5	0	76*	1	1	-10
Cc1c(Nc2c3c(c(C#N)c4nc5ccccc5n24)CCC3)c(=O)n(-c2ccccc2)n1C	-1	12	6	7	nt	0	nt
COc1ccc(N2CCN(C(=O)Cc3ccc(S(=O)(=O)N4CCOCC4)s3)CC2)cc1	0	-7	-7	2	1	-1	nt
COC(=O)C1CCN(C(=O)c2cc3c(=O)n4cccc(C)c4nc3n2Cc2ccccc2)CC1	-2	5	21	-1	1	1	nt
Cc1nc(SCC(=O)NCc2ccco2)c2c(=O)n(C)c(=O)n(CC(C)C)c2n1	0	2	-4	0	1	0	nt
CCN1C(=O)C2(C(C#N)=C(N)Oc3n[nH]c(-c4ccc(Cl)cc4)c32)c2ccccc21 (stereo unspecified)	-4	3	-2	1	1	-1	nt
Cn1c(=O)nc2n(Cc3ccccc3)c3ccccc3cc-2c1=O	0	82*	16	90*	121*	1	-53
